Experimental data taken from ChEMBL document CHEMBL4387708, “Enhancement of Benzothiazoles as Pteridine Reductase-1 Inhibitors for the Treatment of Trypanosomatidic Infections” (J Med Chem, 2019).
The source made the active and inactive calls. The rule behind the calls is not given here.

Assays:
[1] = system: Leishmania infantum; test: Growth inhibition of luciferase expressing Leishmania infantum axenic amastigotes infected in human THP1 cells at 10 uM measured after 72 hrs by steady-glo luminescence assay relative to control; format: organism-based; details: leishmania infantum, 72 h, 10 µM
[2] = system: Trypanosoma brucei; test: Inhibition of N-terminal His-tagged Trypanosoma brucei pteridine reductase 1 at 50 uM using di-hydrobiopterine as substrate measured at 1 min interval for 50 mins in presence of NADPH relative to control
Method in brief: (§1)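 Photometric PTR1 assay with NADPH and dihydrobiopterin substrate. H₄B formation is coupled non-enzymatically to cytochrome c reduction, read as signal increase at 550 nm.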

[3] = biological target: T1, Pteridine reductase 1 (Leishmania major) (UniProt Q01782); test: Inhibition of Leishmania major pteridine reductase 1 at 50 uM using di-hydrobiopterine as substrate in presence of NADPH relative to control; method in brief: as §1
T1 sequence (whole entry): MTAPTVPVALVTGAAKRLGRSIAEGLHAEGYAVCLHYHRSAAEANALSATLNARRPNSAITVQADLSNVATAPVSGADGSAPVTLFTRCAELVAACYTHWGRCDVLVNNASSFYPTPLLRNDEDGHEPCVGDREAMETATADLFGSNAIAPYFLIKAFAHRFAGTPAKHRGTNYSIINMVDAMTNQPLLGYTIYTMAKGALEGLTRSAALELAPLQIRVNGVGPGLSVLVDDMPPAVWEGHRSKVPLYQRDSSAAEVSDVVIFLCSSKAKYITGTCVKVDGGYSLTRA

[4] = system: Trypanosoma brucei; test: Inhibition of PTR1 in Trypanosoma brucei bloodstream forms assessed as potentiation of methotrexate-induced parasitic cell growth inhibition at 10 uM measured after 72 hrs by resazurin-based fluorescence assay (reference value: 19 +/- 6%)
Method in brief: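 Bloodstream-form T. brucei resazurin assay: 72 h at 37 °C, 5% CO₂, then fluorescence at ex 540/em 620 nm. Benzothiazole was tested at 10 μM alone and with 4 μM methotrexate. The index is the combination's activity divided by the sum of the activities of 10 μM benzothiazole and 4 μM methotrexate given separately.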

[5] = biological target: Voltage-gated inwardly rectifying potassium channel KCNH2 (Homo sapiens, UniProt Q12809); test: Displacement of Tracer Red from human ERG by fluorescence polarization assay
Chain of Voltage-gated inwardly rectifying potassium channel KCNH2 (Q12809 whole entry): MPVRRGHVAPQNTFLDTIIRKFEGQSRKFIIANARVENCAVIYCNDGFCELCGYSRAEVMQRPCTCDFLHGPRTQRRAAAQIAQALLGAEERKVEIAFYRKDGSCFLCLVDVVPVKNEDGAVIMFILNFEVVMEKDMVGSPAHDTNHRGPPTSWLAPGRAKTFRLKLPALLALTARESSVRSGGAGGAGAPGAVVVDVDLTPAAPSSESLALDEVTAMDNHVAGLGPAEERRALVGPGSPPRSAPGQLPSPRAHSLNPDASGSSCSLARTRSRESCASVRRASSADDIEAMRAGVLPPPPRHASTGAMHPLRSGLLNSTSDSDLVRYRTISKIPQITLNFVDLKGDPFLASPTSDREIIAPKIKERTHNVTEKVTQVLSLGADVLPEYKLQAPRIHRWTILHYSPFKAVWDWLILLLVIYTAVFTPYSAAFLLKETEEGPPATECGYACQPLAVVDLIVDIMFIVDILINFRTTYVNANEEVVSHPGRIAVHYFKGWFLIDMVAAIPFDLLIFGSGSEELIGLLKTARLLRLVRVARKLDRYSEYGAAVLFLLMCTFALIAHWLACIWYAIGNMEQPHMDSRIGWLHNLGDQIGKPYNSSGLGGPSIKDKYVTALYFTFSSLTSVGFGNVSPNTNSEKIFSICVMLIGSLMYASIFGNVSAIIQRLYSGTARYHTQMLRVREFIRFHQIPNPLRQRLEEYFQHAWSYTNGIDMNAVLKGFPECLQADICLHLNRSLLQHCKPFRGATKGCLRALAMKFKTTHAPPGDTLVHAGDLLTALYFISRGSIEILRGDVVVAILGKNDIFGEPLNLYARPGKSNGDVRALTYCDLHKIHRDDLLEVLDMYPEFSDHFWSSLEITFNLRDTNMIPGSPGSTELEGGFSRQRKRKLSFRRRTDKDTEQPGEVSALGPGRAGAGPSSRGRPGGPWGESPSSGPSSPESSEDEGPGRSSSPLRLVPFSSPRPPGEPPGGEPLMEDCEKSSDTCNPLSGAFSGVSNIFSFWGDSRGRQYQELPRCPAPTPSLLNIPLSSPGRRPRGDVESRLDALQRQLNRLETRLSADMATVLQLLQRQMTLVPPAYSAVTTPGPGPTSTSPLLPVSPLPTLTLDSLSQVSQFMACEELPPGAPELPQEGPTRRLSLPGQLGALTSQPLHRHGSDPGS

[6] = biological target: Cytochrome P450 2C9 (Homo sapiens, UniProt P11712); test: Inhibition of human CYP2C9 expressed in baculovirus infected insect cells using beetle D-luciferin as substrate preincubated for 30 mins followed by NADPH addition and measured after 30 mins by CYP450-Glo assay
Chain of Cytochrome P450 2C9 (P11712 whole entry): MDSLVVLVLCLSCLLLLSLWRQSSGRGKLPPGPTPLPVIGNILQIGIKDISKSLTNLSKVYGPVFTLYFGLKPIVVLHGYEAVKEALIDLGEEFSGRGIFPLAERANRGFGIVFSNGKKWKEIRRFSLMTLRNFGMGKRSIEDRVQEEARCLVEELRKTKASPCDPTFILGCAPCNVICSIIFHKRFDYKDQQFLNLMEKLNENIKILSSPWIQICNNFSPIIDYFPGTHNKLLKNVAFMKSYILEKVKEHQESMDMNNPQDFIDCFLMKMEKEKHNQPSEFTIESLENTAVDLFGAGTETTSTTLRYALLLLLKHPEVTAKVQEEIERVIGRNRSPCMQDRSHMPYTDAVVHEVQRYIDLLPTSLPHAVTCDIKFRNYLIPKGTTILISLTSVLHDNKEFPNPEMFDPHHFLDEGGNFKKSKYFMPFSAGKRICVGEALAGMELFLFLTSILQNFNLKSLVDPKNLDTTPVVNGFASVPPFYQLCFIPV

[7] = biological target: Cytochrome P450 2D6 (Homo sapiens, UniProt P10635); test: Inhibition of human CYP2D6 expressed in baculovirus infected insect cells using beetle D-luciferin as substrate preincubated for 30 mins followed by NADPH addition and measured after 30 mins by CYP450-Glo assay
Chain of Cytochrome P450 2D6 (P10635 whole entry): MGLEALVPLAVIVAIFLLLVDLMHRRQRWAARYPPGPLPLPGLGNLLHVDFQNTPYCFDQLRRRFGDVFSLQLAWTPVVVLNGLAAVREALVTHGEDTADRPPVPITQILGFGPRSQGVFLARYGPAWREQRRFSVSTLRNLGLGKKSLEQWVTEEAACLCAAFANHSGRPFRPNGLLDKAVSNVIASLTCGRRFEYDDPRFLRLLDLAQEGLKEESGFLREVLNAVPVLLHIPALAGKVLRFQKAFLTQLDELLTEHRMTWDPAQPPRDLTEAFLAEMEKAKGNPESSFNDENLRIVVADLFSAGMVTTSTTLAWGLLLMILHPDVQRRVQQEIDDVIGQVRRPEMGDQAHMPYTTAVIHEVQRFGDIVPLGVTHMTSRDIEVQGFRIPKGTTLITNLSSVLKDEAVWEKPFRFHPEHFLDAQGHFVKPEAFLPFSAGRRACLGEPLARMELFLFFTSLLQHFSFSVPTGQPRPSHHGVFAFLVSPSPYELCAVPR

[8] = biological target: Cytochrome P450 3A4 (Homo sapiens, UniProt P08684); test: Inhibition of human CYP3A4 expressed in baculovirus infected insect cells using beetle D-luciferin as substrate preincubated for 30 mins followed by NADPH addition and measured after 30 mins by CYP450-Glo assay
Chain of Cytochrome P450 3A4 (P08684 whole entry): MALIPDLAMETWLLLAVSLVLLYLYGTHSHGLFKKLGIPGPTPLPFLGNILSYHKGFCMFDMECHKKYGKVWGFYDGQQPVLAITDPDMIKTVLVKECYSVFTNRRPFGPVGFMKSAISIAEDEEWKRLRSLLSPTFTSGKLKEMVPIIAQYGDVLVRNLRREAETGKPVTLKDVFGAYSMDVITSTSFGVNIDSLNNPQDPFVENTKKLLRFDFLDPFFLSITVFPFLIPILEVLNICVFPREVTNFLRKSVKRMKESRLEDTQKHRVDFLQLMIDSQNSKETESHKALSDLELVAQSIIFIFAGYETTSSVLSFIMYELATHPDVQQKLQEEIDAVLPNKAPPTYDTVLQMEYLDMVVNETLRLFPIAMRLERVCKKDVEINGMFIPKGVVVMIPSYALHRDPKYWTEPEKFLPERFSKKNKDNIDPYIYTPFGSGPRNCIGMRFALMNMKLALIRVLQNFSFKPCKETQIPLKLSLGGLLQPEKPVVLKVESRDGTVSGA

[9] = Cytotoxicity against human THP1 cells after 72 hrs by MTT assay; format: cell-based, THP-1; details: read-out: NOAEL
[10] = Mitochondrial toxicity in human 786-O cells measured after 6 hrs by MitoTracker Red chloromethyl-X-rosamine based assay; format: cell-based, 786-0
[11] = system: hERG; test: Selectivity index ratio of IC50 for human ERG to EC50 for growth inhibition of Trypanosoma brucei bloodstream forms; format: toxicity; details: read-out: Ratio IC50/EC50
[12] = Thermodynamic solubility of the compound in phosphate buffered saline/10%DMSO after 24 hrs by spectrophotometric method; format: physicochemical; details: read-out: Therm_solubility
Method in brief: (§2)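 Over-saturated suspensions (theoretical maximum 100 µg/mL) in water, PBS, PBS + 10% DMSO or PBS + 50% DMSO were stirred at 1200 rpm for 24 h at 25 °C. They were filtered at 0.2 µm and diluted 1:1 with ACN. Concentration was quantified by UV using a molar extinction coefficient determined at 340 nm.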

[13] = Thermodynamic solubility of the compound in phosphate buffered saline/50%DMSO after 24 hrs by spectrophotometric method; format: physicochemical; details: read-out: Therm_solubility; method in brief: as §2
[14] = system: CYP1A2; test: Selectivity index ratio of IC50 for CYP1A2 (unknown origin) to EC50 for growth inhibition of Trypanosoma brucei bloodstream forms; format: toxicity; details: read-out: Ratio IC50/EC50
[15] = system: CYP2C9; test: Selectivity index ratio of IC50 for CYP2C9 (unknown origin) to EC50 for growth inhibition of Trypanosoma brucei bloodstream forms; format: toxicity; details: read-out: Ratio IC50/EC50
[16] = system: CYP2C19; test: Selectivity index ratio of IC50 for CYP2C19 (unknown origin) to EC50 for growth inhibition of Trypanosoma brucei bloodstream forms; format: toxicity; details: read-out: Ratio IC50/EC50
[17] = system: CYP3A4; test: Selectivity index ratio of IC50 for CYP3A4 (unknown origin) to EC50 for growth inhibition of Trypanosoma brucei bloodstream forms; format: toxicity; details: read-out: Ratio IC50/EC50
[18] = Selectivity index ratio of IC50 for mitochondrial toxicity in human 786-O cells to EC50 for growth inhibition of Trypanosoma brucei bloodstream forms; format: cell-based; details: read-out: Ratio IC50/EC50
[19] = Selectivity index ratio of GI50 for human A549 cells to EC50 for growth inhibition of Trypanosoma brucei bloodstream forms; format: toxicity; details: read-out: Ratio GI50/EC50
[20] = Selectivity index ratio of GI50 for human U2OS cells to EC50 for growth inhibition of Trypanosoma brucei bloodstream forms; format: toxicity; details: read-out: Ratio GI50/EC50
[21] = Selectivity index ratio of NOAEL for human THP1 cells to EC50 for growth inhibition of Trypanosoma brucei bloodstream forms; format: toxicity; details: read-out: Selectivity Index
[22] = Cmax in BALB/c mouse at 1 mg/kg, iv by LC-MS analysis; format: ADME, organism-based; design: dose 1 mg/kg, route intravenous; details: in vivo
Method in brief: (§3)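 Snapshot PK in healthy BALB/c mice. Free compound given in 8% DMSO at 1 mg/kg IV or 20 mg/kg per os; for the formulated arm it was solubilized with hydroxypropyl-β-cyclodextrin (50%) and given at 20 mg/kg per os. Plasma levels were quantified by LC-MS on a C18 column with triple-quadrupole ESI detection in positive ion mode.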

[23] = Cmax in BALB/c mouse at 20 mg/kg, po by LC-MS analysis; format: ADME, organism-based; design: dose 20 mg/kg, route oral; details: in vivo; method in brief: as §3
[24] = Half-life in BALB/c mouse at 1 mg/kg, iv by LC-MS analysis; format: ADME, organism-based; details: in vivo; method in brief: as §3
[25] = Half-life in BALB/c mouse at 20 mg/kg, po co-formulated with hydroxypropyl-beta-cyclodextrin by LC-MS analysis; format: ADME, organism-based; details: in vivo; method in brief: as §3
[26] = system: Trypanosoma brucei brucei; test: Antitrypanosomal activity against red-shifted luciferase expressing Trypanosoma brucei brucei GVR35 infected in BALB/c mouse assessed as reduction in parasite infection at 40 mg/kg, po administered twice a day as suspension in hydroxypropyl-beta-cyclodextrin solution by bioluminescence assay; format: functional, organism-based
Method in brief: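 T. b. brucei GVR35 (luciferase-expressing) was given IP to BALB/c mice as blood carrying 1 x 10⁵ parasites from a donor mouse at first-peak parasitemia; controls received PBS. Compound was given orally as a suspension in (2-hydroxypropyl)-β-cyclodextrin solution at 40 mg/kg twice daily. […] Parasite load was read by bioluminescence imaging after subcutaneous D-luciferin under isoflurane, as total flux per ROI.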

- inhibition [2]: > 60%
- inhibition [3]: > 60%
- growth inhibition (GI) [4]: 30%
- IC50 [6]: > 25 µM
- IC50 [7]: 10 to 25 µM
- IC50 [8]: > 25 µM
- solubility thermodynamic at 24 h [12]: > 100 µg/mL
- solubility thermodynamic at 24 h [13]: > 100 µg/mL
- Cmax [22]: 1630 ng/mL
- Cmax [23]: 826 ng/mL
- half-life [24]: 3.45 h
- half-life [25]: 34.8 h
Compound: Nc1nc2ccc(C(=O)NCc3ccccc3)cc2s1
- growth inhibition (GI) [1]: Non-Toxic
- IC50 [5]: > 25 µM
- MNTC at 72 h [9]: > 25 µM
- IC50 at 6 h [10]: > 25 µM
- selectivity ratio [11]: > 10
- selectivity ratio [14]: > 10
- selectivity ratio [15]: > 10
- selectivity ratio [16]: > 10
- selectivity ratio [17]: > 10
- selectivity ratio [18]: > 10
- selectivity ratio [19]: > 10
- selectivity ratio [20]: > 10
- selectivity ratio [21]: > 10
- Activity [26]: inactive
